Hits are enriched below; roughly 5.1% of the tested compounds scored in any of these assays.
STAT3 activator: activators of IL-6 induced STAT3 signaling; hit rate 0.91% among 190,000; U3A cells, IL-6 STAT3-luciferase reporter, luminescence; 100% = signal with IL-6 EC80 alone; AID 871; activation (% of control), % at 5.6 µM;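 active = activation above the screen-wide mean of compound activation plus 3 SD, cut at about 130% in these data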;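 note: 0% = background luminescence of wells with medium and substrate only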
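System – human U3A cells carrying STAT3-luciferase construct · Probe or stimulus – Interleukin-6, 33 ng/mL · Schedule – compound 1 h, then IL-6 6 h at 37 °C · Signal – luminescence from STAT3-driven luciferase reporter · Evaluation – percent of IL-6-only median luminescence · Benchmarks – IL-6-only high control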
STAT3 inh: inhibitors of IL-6 induced STAT3 signaling; hit rate 0.89% among 190,000; AID 862; inhibition, % at 5.5 µM; U3A cells, IL-6 STAT3-luciferase reporter, luminescence; host cell line lacks STAT1;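 active = inhibition above the mean inhibition across all screened compounds plus 3 SD, cut at about 44% in these data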;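 note: 0% = DMSO only wells and 100% = 100 µM nifuroxazide control wells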
NF-kB neuron act: raises NF-kB expression in human neuronal cells | hit rate 1.6% among 190,000 | NF-kB reporter expression; active compounds read high | fold change at 12.5 µM; in the data active = fold change above about 3.3
STAT1 blocker: inhibitors of IFN-gamma induced STAT1 signaling; inhibition, % at 5.5 µM; NIH 3T3 STAT1-luciferase reporter, luminescence; hit rate 0.35% among 200,000; AID 920;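 active = inhibition above a set limit, the mean inhibition across all tested compounds plus 3 SD, cut at about 34% in these data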;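 note: 0% = IFN-gamma with DMSO and 100% = IFN-gamma with 300 µM nifuroxazide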
STAT1 activator: increases IFN-gamma driven STAT1 reporter signal; AID 932; NIH 3T3 STAT1-luciferase reporter, luminescence; 100% = IFN-gamma alone, no compound; hit rate 2.6% among 200,000; activation (% of control), % at 5.5 µM;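 active = activation above the screen-wide mean activation plus 3 SD, cut at about 130% in these data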;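 note: raw ratio to IFN-gamma control signal so 100% means no change and 0% no light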
APP 5'UTR act: APP 5'UTR luciferase reporter activation; SH-SY5Y APP 5'UTR luciferase reporter, luminescence; zero percent = DMSO vehicle wells; activation, % at 2 µM; hit rate 1% among 190,000; AID 1276;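 active = activation above a set limit, based on mean plus 3 SD of controls, cut at about 140% in these data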
* = called active by the depositor; . = not tested or not shown.

SMILES	STAT3 activator	STAT3 inh	NF-kB neuron act	STAT1 blocker	STAT1 activator	APP 5'UTR act
CCOc1ccc2nc(N3CCC(C(=O)Nc4nnc(CC)s4)CC3)sc2c1	105	-6	1.7	-35	134*	33
Nc1ccc(-c2nc3ccccc3[nH]2)cc1	102	2	2	-23	121	58
Cc1ccc(NC(=O)c2cc(S(=O)(=O)N3CCOCC3)c(Br)s2)cc1	103	-1	0.87	9	92	5
Cc1ccc([N+](=O)[O-])cc1NC(=O)C(Sc1ccccc1)c1ccccc1 (stereo not given)	105	-8	1.7	-7	107	-8
COc1ccc(S(=O)(=O)N2Cc3ccccc3CC2C(=O)Nc2nccs2)cc1OC (stereo not given)	130	-30	1.4	-17	116	163*
Cc1ccc(N/C=C2\CCCCC2=O)nc1	95	9	1.8	-38	135*	6
COc1ccc(N2C(=O)CCC2=O)c(OC)c1	99	8	1.1	-45	140*	-8
O=C(Nc1ccc2c(c1)OCCO2)c1ccco1	75	33	2.2	-31	128	93
Cc1ccc(N(C(=O)NC2CCCCC2)C2=NCCCCC2)cc1	87	20	1.6	1	100	32
Cc1ccc(/C=C/C(=O)c2c(C)nc3ccccn23)cc1	98	8	3.6*	-51	147*	196*
O=C(Cn1cnc2ccccc2c1=O)Nc1ccc(N2CCOCC2)cc1	107	-1	0.98	-3	101	0
COc1ccccc1-c1nnc(SC)n1C	95	7	1.2	2	97	1
COc1ccc(CNC(NC(=O)c2ccccc2)(C(F)(F)F)C(F)(F)F)cc1	105	-6	1.2	-3	102	-1
O=C(/C=C/c1ccco1)N1CCCC(c2ccccc2)C1 (stereo not given)	97	6	1.8	-12	109	17
CSc1ccc(-c2cc(=O)c3ccccc3o2)cc1	141*	-45	3.1	-37	134*	142*
COc1ccccc1NC(=O)CSc1nnc(-c2ccc(C)cc2)o1	111	-6	.	-11	110	181*
CSCCC(NC(=O)OC(C)(C)C)C(=O)Oc1ccc2c(=O)c(-c3ccc4c(c3)OCCO4)coc2c1 (stereo not given)	90	23	3.2	-32	129*	173*
COc1cccc(CC(=O)Nc2nc3ccccc3[nH]2)c1	102	2	1.3	-13	109	4
O=C(Nc1ccccn1)c1ccc(NC(=O)c2ccco2)cc1	97	8	2.7	-34	129*	159*
O=C(/C=C/c1cnc2ccccc2n1)NC12CC3CC(CC(C3)C1)C2	97	3	1	-55	150*	190*
Cc1oc(-c2cccc(Br)c2)[n+]([O-])c1C	94	14	1.2	-8	107	19
Cc1ccccc1OCC(O)Cn1nnc2ccccc21 (stereo not given)	108	-6	2.6	-50	142*	40
COc1ccc(C(c2c[nH]c3ccccc23)c2c[nH]c3ccccc23)cc1O	192*	-107	0.95	-1	101	-3
O=C(OCc1ccccc1)N1CCCC1/C=C/CN1CCOCC1 (stereo not given)	100	2	1.2	3	96	-63
Cc1cc(-c2ccc(C(=O)O)s2)cnc1N	110	-12	2.1	-31	129*	27
SMILES	STAT3 activator	STAT3 inh	NF-kB neuron act	STAT1 blocker	STAT1 activator	APP 5'UTR act
COc1ccccc1C1N(c2ccc(Cl)cc2)C(=O)C2CCCN21 (stereo not given)	134*	-39	0.96	5	95	0
CCOC(=O)C1C(c2cccs2)NC(=O)N(C)C1(O)C(F)(F)F (stereo not given)	101	3	1.1	-5	104	-10
COc1ccc(/C=C/C2=CCN(Cc3ccc(OC)cc3)CC2)cc1	134*	-37	1.2	6	93	-13
CC(=O)Nc1cccc(-c2nc3ccccc3s2)c1	102	3	3	-53	148*	64
CCn1ncc(/C=N\NC(=O)Cc2ccc([N+](=O)[O-])cc2)c1C	108	-12	0.61	-2	102	56
O=C(Nc1nccs1)c1cc2c(s1)CCCCC2	21	95*	1.4	70*	35	37
CC(=O)c1ccc(S(=O)(=O)N(Cc2cc3cc4c(cc3[nH]c2=O)OCCO4)CC2CCCO2)cc1 (stereo not given)	109	-5	1.6	-32	129*	26
c1ccc(Nc2scc(-c3ccccc3)[n+]2Cc2ccco2)cc1	111	-9	3.4*	-46	143*	113
Cn1c(-c2ccc(Br)o2)nc2cc(Br)ccc21	109	-4	5.3*	-42	138*	.
COc1cc(CC(=O)OCC(=O)Nc2ccc(S(=O)(=O)N3CCCC3)cc2)cc(OC)c1OC	106	0	1.3	-1	100	18
NNc1nc2ccc(F)cc2s1	124	-25	2.1	-56	150*	104
N#C/C(=N\Nc1ccccc1[N+](=O)[O-])C(=N)N1CCCCC1	90	18	5.6*	-39	136*	176*
Cc1ccc(O)c(C2=NCCNC(C(F)(F)F)=C2)c1	100	-4	1.1	-10	109	-2
Cc1ccc(S(=O)(=O)Nc2ccc3c4c(cccc24)CC3)c(C)c1	99	6	.	-7	107	-4
c1ccc(-c2csc3ncnc(NCCCN4CCOCC4)c23)cc1	85	20	0.85	14	88	2
CC(=O)N1CCN(c2ccc(NC(=O)c3ccc4c(c3)OCCO4)cc2)CC1	101	3	1.5	7	94	-1
COc1ccc(CN2CCCCC2c2cccnc2)c(OC)c1C (stereo not given)	93	16	.	2	98	7
O=C(O)CCCNC(=O)Nc1ccccc1	94	4	13*	2	98	3
CC(=O)Nc1ccc(N/C=C/C(=O)c2ccc(C)o2)cc1	98	4	1.3	-42	143*	25
Cc1cccc(C)c1NC(=S)N(CCCN1CCOCC1)Cc1cccnc1	101	10	1.6	-7	105	11
O=C(c1cc(-c2ccc(Cl)c(Cl)c2)on1)N1CCCC1	85	19	2	-2	103	68
COC(=O)c1ccccc1NC(=O)N1CCN(S(C)(=O)=O)CC1	95	11	1.3	5	95	6
CC(/C=N/N1CCN(c2ccccc2)CC1)=C\c1ccccc1	99	6	1.6	-2	102	2
CN(CCC#N)C(=O)COC(=O)c1cccnc1Nc1ccccc1F	108	-4	1.2	-2	102	10
COc1cc(C)c(NC(=O)C(=S)NCCc2ccccc2)cc1C	86	20	1.1	14	85	12
Cc1ccc(Nc2nc(-c3cccs3)cs2)nc1	33	80*	4.9*	64*	40	172*
